Laboratory results reported in ChEMBL document CHEMBL1128642, “Discovery of an orally bioavailable NK1 receptor antagonist, (2S,3S)-(2-methoxy-5-tetrazol-1-ylbenzyl)(2-phenylpiperidin-3-yl)amine (GR203040), with potent antiemetic activity” (J Med Chem, 1995).

Columns and labels:
[1] = target: Substance-P receptor (Homo sapiens, UniProt P25103); experiment: Binding affinity to Tachykinin receptor 1 stably expressed in chinese hamster ovary (CHO) cells; type: cell-based
How it was run: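 Membranes from CHO cells stably expressing human NK1 receptor, grown in DMEM/F12 with 10% FCS and 4 mM glutamine. Incubated 40 min at 22 °C with 0.7–1.0 nM [3H]substance P (final) in HEPES 50 mM/3 mM MnCl2, pH 7.4, 3 µg protein.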

[2] = organism: Canis familiaris; experiment: In vitro metabolic turnover (% parent lost) after exposure to dog hepatic microsomes (hepatic first pass metabolism); type: functional; conditions: Canis lupus familiaris, Liver
How it was run: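 Dog liver microsomes with an NADPH-regenerating system, shaken at 37 °C. Centrifuged, then parent compound quantified by reverse-phase HPLC with UV detection at 215 nm. Turnover (% parent lost) taken from the peak-area difference versus a control incubation lacking NADPH regeneration.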

[3] = system: Mustela putorius furo; experiment: Compound was evaluated in vivo for its antiemetic activity in ferret, which was administered subcutaneously immediately after (0 ptt) induction of emesis; type: functional
How it was run: (§1)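 Adult male ferrets (1.0–1.7 kg), whole-body X-irradiation at 2 Gy over about 5 min. Antagonist given sc 90 min before irradiation or immediately after it. Retches and vomits counted. ID90 is the lowest dose giving ≥90% inhibition of emesis versus untreated irradiated controls; n per group reported.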

[4] = Lipophilicity; type: physicochemical; conditions: octanol/water
[5] = system: Mustela putorius furo; experiment: Compound was evaluated in vivo for its antiemetic activity in ferret, which was administered subcutaneously 90 minutes before (90 ptt) induction of emesis; type: functional; how it was run: as §1
[6] = Partition coefficient (logD); type: physicochemical; conditions: octanol/water
[7] = Oral bioavailability in dog; type: ADME, organism-based, Canis lupus familiaris; conditions: in vivo
How it was run: (§2)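 Beagle dogs, iv then oral crossover at 2 mg/kg with wash-out between doses. Blood drawn predose and at 0.08–8 h; plasma prepared at about 5 °C. Parent compound measured by solid-phase extraction and reversed-phase HPLC-UV. Plasma clearance taken from iv dosing; oral bioavailability F calculated from both routes.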

[8] = system: Mustela putorius furo; experiment: Compound was evaluated in vivo for its antiemetic activity in ferret, which was administered subcutaneously 90 minutes before (90 ptt) induction of emesis;>80% inhibition observed; type: functional
[9] = Compound was evaluated in vivo for plasma clearance in dog after intravenous dose at 2 mg/Kg; type: ADME, organism-based, Canis lupus familiaris; conditions: read-out: Clp; how it was run: as §2
[10] = system: Substance-P receptor (Meriones unguiculatus); experiment: Compound was evaluated for its ex vivo binding affinity towards substance P receptor measured 15 minutes post administration to gerbil; conditions: Gerbillinae

Sequence of Substance-P receptor (P25103 whole entry): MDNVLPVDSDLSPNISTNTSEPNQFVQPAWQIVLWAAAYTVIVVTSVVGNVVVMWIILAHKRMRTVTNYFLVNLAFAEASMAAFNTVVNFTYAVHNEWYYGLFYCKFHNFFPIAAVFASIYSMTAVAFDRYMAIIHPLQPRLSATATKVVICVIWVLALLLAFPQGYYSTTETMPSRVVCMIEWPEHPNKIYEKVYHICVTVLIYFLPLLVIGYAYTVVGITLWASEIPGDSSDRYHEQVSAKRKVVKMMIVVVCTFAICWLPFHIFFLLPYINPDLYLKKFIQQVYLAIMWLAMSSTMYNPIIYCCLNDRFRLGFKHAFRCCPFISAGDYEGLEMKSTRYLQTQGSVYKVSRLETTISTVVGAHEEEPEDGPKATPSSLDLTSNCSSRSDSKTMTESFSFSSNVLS

Ki [1] [nM] | logD [4] | logD [6] | bioavailability [7] [%] | clearance [9] [mL/min/kg] | ED50 [10] [mg/kg] | SMILES | Metabolic turnover [2] [%] | ID90 [3] [mg/kg] | ID90 [5] [mg/kg] | ID90 [8] [mg/kg]
0.0794 | 2 | – | – | – | – | COc1ccc(SC)cc1CN[C@H]1CCCN[C@H]1c1ccccc1 | 94 | 1 | – | –
– | 1.4 | – | < 10 | 94 | – | COc1ccccc1CN[C@H]1CCCN[C@H]1c1ccccc1 [CP-99994] | 100 | 1 | – | 1
0.158 | 1.8 | – | – | – | – | COc1ccc(F)cc1CN[C@H]1CCCN[C@H]1c1ccccc1 | – | 3 | – | –
0.0316 | 3.1 | – | – | – | – | COc1ccc(-c2ccsc2)cc1CN[C@H]1CCCN[C@H]1c1ccccc1 | 92 | >3 | – | –
0.0631 | 2.5 | – | < 10 | 45 | – | COc1ccc(-c2ccoc2)cc1CN[C@H]1CCCN[C@H]1c1ccccc1 | 85 | 0.3 | 0.3 | –
0.0501 | – | 0.8 | 76 | 24 | – | COc1ccc(-n2cnnn2)cc1CN[C@H]1CCCN[C@H]1c1ccccc1 | 51 | 0.1 | 0.1 | –
0.501 | 3 | – | – | – | – | COc1ccc(-c2ccco2)cc1CN[C@H]1CCCN[C@H]1c1ccccc1 | 100 | – | >3 | –
0.0501 | 2.5 | – | – | – | – | COc1ccc(Br)cc1CN[C@H]1CCCN[C@H]1c1ccccc1 | 60 | – | – | –
0.501 | 0.2 | – | 42 | 23 | > 0.3 | COc1ccc(S(C)(=O)=O)cc1CN[C@H]1CCCN[C@H]1c1ccccc1 | 25 | >10 | >10 | –

Continued, compound first:

SMILES | Ki [1] [nM] | logD [4] | logD [6] | bioavailability [7] [%] | clearance [9] [mL/min/kg] | ED50 [10] [mg/kg] | Metabolic turnover [2] [%] | ID90 [3] [mg/kg] | ID90 [5] [mg/kg] | ID90 [8] [mg/kg]
COc1ccc(-c2nccs2)cc1CN[C@H]1CCCN[C@H]1c1ccccc1 | 0.794 | 2.3 | – | – | – | – | 61 | >3 | – | –
COc1ccc(-n2ncnn2)cc1CN[C@H]1CCCN[C@H]1c1ccccc1 | 0.126 | – | 0.8 | – | – | – | 65 | – | >1 | –
COc1ccc(-c2c(C)noc2C)cc1CN[C@H]1CCCN[C@H]1c1ccccc1 | 0.0501 | 2.3 | – | – | – | – | 92 | – | 1 | –
COc1ccc(-c2nnn(C)n2)cc1CN[C@H]1CCCN[C@H]1c1ccccc1 | 2.51 | 1.4 | – | – | – | – | 63 | – | >3 | –
COc1ccc(-c2c(C)nn(C)c2C)cc1CN[C@H]1CCCN[C@H]1c1ccccc1 | 0.794 | 2.3 | – | – | – | – | 82 | – | – | –
COc1ccc(-n2cncn2)cc1CN[C@H]1CCCN[C@H]1c1ccccc1 | 0.158 | 1.2 | – | – | – | – | 55 | 3 | >3 | –
COc1ccc(-c2nccn2C)cc1CN[C@H]1CCCN[C@H]1c1ccccc1 | 2 | 1.2 | – | – | – | – | 90 | – | >3 | –
COc1ccc(-c2nnnn2C)cc1CN[C@H]1CCCN[C@H]1c1ccccc1 | 0.2 | 0.5 | – | – | – | – | 27 | – | >3 | –
COc1ccc(-c2ccncc2)cc1CN[C@H]1CCCN[C@H]1c1ccccc1 | 0.0631 | 2.2 | – | – | – | – | 98 | 0.3 | – | –
COc1ccc(-c2cncnc2)cc1CN[C@H]1CCCN[C@H]1c1ccccc1 | 0.158 | 1.4 | – | – | – | – | 36 | 3 | >3 | –
